Bioassay records from PubChem.
Compounds with a hit are over-represented: about 2.5% of the library has one in this group of screens.
SMARCA2 activ: activators of SMARCA2 function | hit rate 1% among 370,000 | activation, % at 9.1 µM | MG213 cells, MMTV-luciferase reporter, dexamethasone, overnight; in the data active = activation above about 7.8%;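 note: 0% = vehicle wells and 100% = reference activator wells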
Vif inh: inhibitors of HIV Vif; hit rate 0.35% among 340,000; HEK293T cells, Vif self-association by quenched fluorescence, imaging, 24 h; AID 602346; inhibition, % at 7.49 µM; in the data active = inhibition above about 50%, passing the limit was not always enough
SR-BI HDL uptake: mouse SR-BI HDL lipid transfer inhibition; Q61009; hit rate 0.96% among 320,000; inhibition, % at 12.5 µM; ldlA[mSR-BI] CHO cells, DiI-HDL uptake fluorescence, 3 h;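 active = mean replicate inhibition of at least 70% and a set share of replicates each scoring 70 or more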;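 note: 0% = median of neutral control wells and 100% = median of positive control wells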
Target sequence (Q61009 whole entry, looked up): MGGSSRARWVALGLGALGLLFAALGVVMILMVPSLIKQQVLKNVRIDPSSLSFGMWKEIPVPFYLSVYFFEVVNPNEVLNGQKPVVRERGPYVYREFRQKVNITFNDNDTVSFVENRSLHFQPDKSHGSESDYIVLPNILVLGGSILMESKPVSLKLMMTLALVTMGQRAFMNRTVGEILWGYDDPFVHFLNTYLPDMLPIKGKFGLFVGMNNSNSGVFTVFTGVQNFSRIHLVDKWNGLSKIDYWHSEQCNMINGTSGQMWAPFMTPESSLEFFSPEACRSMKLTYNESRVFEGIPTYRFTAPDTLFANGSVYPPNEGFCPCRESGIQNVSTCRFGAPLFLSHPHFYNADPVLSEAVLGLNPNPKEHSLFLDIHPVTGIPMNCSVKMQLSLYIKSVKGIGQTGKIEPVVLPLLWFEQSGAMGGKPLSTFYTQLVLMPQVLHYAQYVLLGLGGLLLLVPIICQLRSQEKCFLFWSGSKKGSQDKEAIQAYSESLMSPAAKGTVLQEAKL
SR-BI DiI-HDL act: enhances SR-BI lipid uptake from DiI-HDL; CHO ldlA[mSR-BI] cells, DiI-HDL uptake fluorescence, 3 h; 100 = double the neutral-control signal; activation, % at 12.5 µM; hit rate 0.096% among 320,000;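 active = mean replicate activation of at least 60% and every replicate at or above 60%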;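 note: 0% = median plate neutral-control signal and 100% = twice that signal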
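Test system: SR-BI-overexpressing, LDLR-lacking CHO cells. Measured by: DiI fluorescence, bottom read. Medium: Ham's F12 with 0.5% BSA, HEPES 25 mM, pH 7.4. Timing: 3 h uptake period with compound, 37 °C.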
TAG inh: triacylglycerol accumulation inhibition; inhibition, % at 12.5 µM; hit rate 0.66% among 230,000; H9c2 cells, Nile Red lipid (TAG) fluorescence; cells loaded with 200 µM oleic acid; AID 651582;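 active = pattern-corrected inhibition of lipid staining of at least 50% with the nuclear-stain viability signal not falling by more than 50%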;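 note: 0% = DMSO wells and 100% = triacsin C control wells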
* hit, by the source's call; i = inactive; ? = inconclusive; / = not tested or not shown.

SMILES	SMARCA2 activ	Vif inh	SR-BI HDL uptake	SR-BI DiI-HDL act	TAG inh
CCCCn1c(N)c(-c2nc3ccccc3s2)c2c([N+](=O)[O-])nn(CC)c(=O)c21	-3	10	67	-67	/
CN(Cc1ccccc1NCC(=O)Nc1ccccc1C#N)C1CCCCC1	1	5	-2	2	8
Nc1[nH]c(C(=O)c2ccccc2)c(-c2cccc(C(F)(F)F)c2)c1C(=O)c1c[nH]c2ccccc12	-3	/	/	/	/
CCOC(=O)N[C@@H](Cc1cccnc1)C(=O)N1CCC[C@H]1C(=O)NC1CCCC1	-3	/	/	/	/
COC(=O)C[C@H]1CC[C@H]2[C@H](COc3ccc(NC(=O)Nc4ccccc4F)cc3C(=O)N2C)O1	7.9*	/	/	/	/
CCOC(=O)C(CNc1ccc(OCc2ccccc2)cc1)NC(=O)c1ccccc1 (stereo unspecified)	1	/	/	/	/
CCC(C(=O)NC1C(=O)N2C(C(=O)O)=C(CSc3nnc(C)s3)CSC12)c1ccccc1 (stereo unspecified)	-1	13	-74	74*	-8
Cc1c(C(=O)NCc2ccccn2)oc2ccc(S(=O)(=O)N3CCOCC3)cc12	2	86*	3	-3	25
Cn1c(C(=O)N2CCN(Cc3ccc4c(c3)OCO4)CC2)cc2c(=O)n(C)c3ccccc3c21	1	0	76*	-76	/
Cc1cc(C)cc(N(CC(=O)NC2CCC(C)CC2)S(=O)(=O)c2ccc(C(C)(C)C)cc2)c1 (stereo unspecified)	4	/	/	/	/
CC(=O)C1=C(C)N(Cc2ccc(F)cc2)C(=S)NC1c1cccc(Br)c1 (stereo unspecified)	-1	/	/	/	/
CC1CCC(NC(=O)CN2C(=O)c3ccccc3S2(=O)=O)CC1 (stereo unspecified)	0	59*	-23	23	-3
Cc1ccc(NC(=O)c2ccc(=O)[nH]c2)cc1S(=O)(=O)N1CCCCCC1	2	-5	80*	-80	3
Cc1cc(C)cc(N=c2c([N+](=O)[O-])nn(-c3ccc(Cl)cc3)n2O)c1	0	-3	80*	-80	31
Cc1ccnc(NCc2cc(Cl)cc(Cl)c2O)c1	2	/	/	/	-17
COc1cc(C(=O)O/N=C2/C=C(C)C(=O)C=C2C)cc(OC)c1OC	0	-4	12	-12	8
CC(=O)N1CCc2cc(Br)c(S(=O)(=O)NCc3ccc(Cl)cc3)cc21	-5	/	/	/	/
COCCCn1cnn2c(=O)c3ccccc3nc2c1=O	-4	/	/	/	/
CCCN(CC1CC1)C(=O)CSc1nnc(-c2ccncc2)n1-c1ccc(OC)cc1	-2	/	/	/	/
COC(=O)c1cc(-c2ccc(F)c(Cl)c2)c(=O)n2c1CCC2	2	/	/	/	/
O=C(c1ccco1)N1CCN(c2ncnc3c2nnn3Cc2ccccc2Cl)CC1	0	60*	19	-19	/
O=S(=O)(NC1CCc2ccccc21)c1ccccc1 (stereo unspecified)	3	2	/	/	4
Cc1ccc(S(=O)(=O)NCC2CCN(C(=O)C(=O)c3cc4ccccc4o3)CC2)cc1	3	/	/	/	/
CN=C(Nc1ccccc1)SC1CC(=O)N(c2ccc(C(=O)OC)cc2)C1=O (stereo unspecified)	-1	-2	10	-10	19
CCCCC(=O)OCC(=O)c1cc(C)n(-c2c(C)n(C)n(-c3ccccc3)c2=O)c1C	-2	50*	0	0	1
SMILES	SMARCA2 activ	Vif inh	SR-BI HDL uptake	SR-BI DiI-HDL act	TAG inh
COc1ccc(OC)c(NC(=O)c2nc(-c3ccccc3)oc2C)c1	2	114*	6	-6	-13
COCCN=c1scc(-c2cc(OC)c(OC)c(OC)c2)n1/N=C/c1c(C)[nH]c2ccccc12	-7	1	92*	-92	23
COc1ccc(C2=NN(C(=O)c3ccncc3)C(c3ccccc3O)C2)cc1 (stereo unspecified)	-2	-4	21	-21	/
Cc1occc1C(=O)N/N=C/c1sc(N2CCOCC2)nc1-c1ccccc1	-3	-3	-8	8	-2
COc1cc(OC)cc(C(=O)NNC(=O)c2ccc(S(=O)(=O)N(C)c3ccccc3OC)cc2)c1	-4	5	44	-44	4
CCOC(=O)c1c(C)[nH]c(C(=O)COC(=O)c2ccc(F)c(S(=O)(=O)N3CCOCC3)c2)c1C	0	4	74*	-74	/
Cc1[nH]n(-c2ccccc2)c(=O)c1N=Nc1c(O)cc(S(=O)(=O)N(C)C)c2ccccc12	0	6	136*	-136	-24
CCC(C)c1ccc(NC(=O)Nc2cnccn2)cc1 (stereo unspecified)	1	/	36	/	/
CN=C(Nc1ccccc1)SC1CC(=O)N(c2cccc(OC)c2)C1=O (stereo unspecified)	-4	-6	55	-55	/
COc1ccc2c(c1)-c1c(sn(-c3ccccc3)c1=S)C(C)(C)N2	-3	-1	42	-42	/
COc1ccccc1Cc1c(-c2cccc(Br)c2)nc2ccc(Br)cn12	7.9*	/	/	/	/
COc1cc(OC)cc(-c2c(-c3cccs3)c3cc(-c4ccc5c(c4)OCCO5)ccc3n2C)c1	-2	-2	78*	-78	-62
Cc1ccc(SCc2cn3ccccc3n2)cc1	-1	?	-16	16	0
COc1cc(OC)cc(C(=O)NCC2CCN(C(=O)C(=O)c3cccs3)CC2)c1	-6	/	/	/	/
N=c1n(CCN2CCOCC2)c2ccccc2n1CC(=O)c1cccc([N+](=O)[O-])c1	-1	-2	77*	-77	15
C=CCO[C@H]1CN(C(=O)OC)[C@@H](c2ccccc2Br)C[C@H]1OCC=C	6	/	/	/	/
OC[C@H]1O[C@@H](n2cnc3c(NC4CCCC4)ncnc32)[C@H](O)[C@@H]1O	0	67*	-22	22	6
CN(C)Cc1csc(NC(=O)Nc2ccccc2-c2ccccc2)n1	-6	15	/	/	23
COc1ccccc1C(O)(C(=O)NN(C(=O)c1ccccc1)c1ccccc1C)c1cccs1 (stereo unspecified)	-1	52*	-3	3	12
C=CCNc1ncnc2c1ncn2C1OC(CO)C(O)C1O (stereo unspecified)	2	60*	-6	6	33
CCOc1ccccc1NC(=O)c1ccc2[nH]c(C)c(C)c2c1	0	27	/	/	/
COc1ccccc1N(C)S(=O)(=O)c1ccc(C(=O)NNC(=O)c2ccccc2O)cc1	-3	-3	126*	-126	-10
COc1cc2c(cc1NC(=O)CCC(=O)O)oc1ccccc12	-3	15	-18	18	/
Cc1cc(C)n(CCNC(=O)[C@@H](Cc2ccccc2)NC(=O)[C@H]2O[C@@H](n3ccc(=O)[nH]c3=O)[C@H](O)[C@@H]2O)n1	-1	/	/	/	/
CCOC(=O)C1(Cc2cccc(F)c2)CCN(Cc2nc(CC)[nH]c2C)CC1	0	85*	3	-3	-7
Nc1nc(-c2ccccc2)cc(N2CCCCC2)n1	0	/	-9	9	76*
Clc1ccc(Nc2nc(-c3ccncc3)cs2)cc1	3	14	3	-3	95
Cc1ccccc1OCC(=O)NC(=S)Nc1ccc(N2CCOCC2)c(Cl)c1	-2	/	i	867*	-5
